Only some compounds are listed: those with a hit (about 6.4% of all), similar ones and a draw of the others.
PostGolgi yeast: growth inhibition of a yeast mutant, post-Golgi transport screen; post-Golgi transport phenotypic cell assay; 98,000 tested, 0.9% active; inhibition, % at 10 µM;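 also: yeast cells grown in 1536-well plates; yeast grown about 18 h at 30C before absorbance read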
PLK1 kinase inh: inhibitors of human PLK1 kinase; P53350; recombinant PLK1 kinase, TR-FRET peptide phosphorylation; inhibition, % at 10 µM; 97,000 tested, 0.53% active; AID 619;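 active = inhibition of 50% or more in the single-concentration screen; inactive = inhibition below 50%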;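 also: 0% = DMSO max control and 100% = H-89 dihydrochloride min control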
EphB4 antag: blocks human EphB4 binding to ephrin-B2. P54760. EphB4 LBD / TNYL-RAW-Alexa532 peptide, fluorescence polarization. inhibition, % at 7 µM. 97,000 tested, 0.15% active;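 active = inhibition above the screen-wide mean inhibition plus 3 SD, cut at about 15% in these data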;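 also: 0% = DMSO wells and 100% = excess unlabeled TNYL-RAW peptide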
PostGolgi ctrl: yeast control strain growth, post-Golgi counter-screen | 98,000 tested, 5% active | inhibition, % at 10 µM | efflux-deficient yeast background strain, growth absorbance A615, 16 h
HIV Rev-RRE inh: HIV Rev-RRE protein-RNA interaction inhibition | P05866 | Rev peptide-RRE RNA binding, FRET | inhibition, % at 8 µM | 97,000 tested, 0.79% active;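 active = inhibition above the screen-wide mean plus 3 SD, cut at about 35% in these data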;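 also: 0% = median DMSO wells and 100% = median Neomycin B control wells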
Target sequence (P05866 whole entry, looked up): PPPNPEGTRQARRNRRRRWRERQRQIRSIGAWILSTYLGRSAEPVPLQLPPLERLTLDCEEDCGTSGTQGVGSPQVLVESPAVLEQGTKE
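Material: labelled RRE RNA duplex and labelled Rev peptide / Buffer or medium: HEPES pH 7.5 salt buffer with EDTA / Compound dosing: single point, 8 µM final nominal compound concentration / Benchmarks: DMSO low control, neomycin B high control / Timing: 5 min preincubation and 15 min binding, 25 °C / Technique: FRET fluorescence readout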
Plk1 PBD FP: inhibitors of human Plk1 polo box domain binding | Plk1 PBD phosphopeptide binding, fluorescence polarization | inhibition, %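 (tested at about 20 µM)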 | 97,000 tested, 0.13% active | AID 693; in the data active = inhibition above about 34%, passing the limit was not always enough
Starred values were filed as active, the others as inactive; / = not tested or not shown. Rule as the data show it, unless noted: active = inhibition above about 30%; inactive = the rest.

SMILES	PostGolgi yeast	PLK1 kinase inh	EphB4 antag	PostGolgi ctrl	HIV Rev-RRE inh	Plk1 PBD FP
Cc1[nH]nc2c1C(c1ccsc1)C(C#N)=C(N)O2 (centres undefined)	-20	52*	-1	22	9	-2
Cc1ccc(C(=O)CC2(O)C(=O)N(CCc3ccccc3)c3ccc(Br)cc32)o1 (centres undefined)	31*	-7	10	19	14	-12
CCOC(=O)c1c(NC(=O)CSc2nnc(C)s2)sc2c1CCC(CC)C2 (centres undefined)	/	-21	-7	/	-2	-11
COc1cccc(Nc2ncnc3ccccc23)c1	10	-4	-4	1	5	-6
Cc1cc(C)n(CC(O)Cn2c3ccccc3c3ccccc32)n1 (centres undefined)	-2	-3	-3	19	11	-6
Cc1ccnc(NS(=O)(=O)c2ccc(NS(=O)(=O)c3ccccc3)cc2)n1	/	-9	2	/	4	-27
Cc1ccc(C(=O)Oc2cc(C)n(C)c(=O)c2)cc1	1	-12	-5	-2	1	8
Cc1ccc(OC(F)F)c(NC(=O)Nc2cccc(C(F)(F)F)c2)c1	-2	-42	2	56*	20	-14
Cn1c(=O)n(CCc2ccccc2)c(=O)c2c1nc1n2CCCN1Cc1ccccc1	5	-5	1	13	-2	0
Cc1cc(O)c(-c2cc(C(=O)NCc3ccc4c(c3)OCO4)[nH]n2)cc1C	-8	-17	-12	7	-1	18
COC(=O)C1=C(C)N=c2s/c(=C/c3ccoc3)c(=O)n2C1c1ccccc1 (centres undefined)	6	-11	6	59*	51*	-53
Cc1cccc(NS(=O)(=O)c2cc(C(=O)NCCC3=CCCCC3)ccc2Cl)c1	7	-11	-9	35*	5	-29
Clc1cc(Br)ccc1OCCOCCOc1cccc2cccnc12	2	-11	4	60*	13	-6
C/C(CC1CC2=C(CC1(C)C)C(C)(C)CCC2)=N\NC(N)=S (centres undefined)	104*	-8	-22	80*	-2	-4
Cc1ccccc1OCCCCc1c(C)n[nH]c1C	2	-6	2	46*	14	0
Nc1ncnc2oc(-c3ccco3)c(-c3ccco3)c12	8	56*	7	13	10	-28
COc1cccc(OC)c1OCC(C)CNCC1CCCO1 (centres undefined)	-1	-2	2	5	4	4
O=C(C1=C(O)C(=O)N(Cc2ccco2)C1c1ccccc1)c1cccs1 (centres undefined)	-3	-25	-7	18	1	9
Cc1csc(Sc2nc3c(c(=O)[nH]c(=O)n3C)n2CCCc2ccccc2)n1	-1	-7	2	45*	7	0
CN1CCN(c2cc(-c3ccccc3)nc3cc(-c4ccc(F)cc4)nn23)CC1	23	-11	-1	73*	1	3
CS(=O)(=O)N(Cc1ccc(C(=O)Nc2ccccc2Sc2ccccc2)cc1)c1ccccc1	-5	-11	3	5	12	15
CC1CN(C(=O)CSc2nnc3c(Cl)cc(Cl)cn23)CC(C)O1 (centres undefined)	-3	-3	0	-1	4	-1
CCOC(=O)c1[nH]c(C)c(C(=O)NC(C)(C)C)c1C	-4	2	4	31*	6	-2
COc1ccc(OC)c(C(c2nnnn2C2CCCC2)N2CCN(c3ccccc3F)CC2)c1 (centres undefined)	9	-12	3	12	-1	-23
O=C(Nc1ccc(Cl)c(C(F)(F)F)c1)NC1CC2CCCC(C1)N2C1CC1 (centres undefined)	/	4	-3	/	3	-8
SMILES	PostGolgi yeast	PLK1 kinase inh	EphB4 antag	PostGolgi ctrl	HIV Rev-RRE inh	Plk1 PBD FP
Cn1c(SCC(=O)NCc2ccco2)nnc1-c1c[nH]c2ccccc12	0	65*	-6	5	-1	-15
Cn1nc(-c2ccc(N3CCOCC3)c(NS(=O)(=O)c3ccc(Cl)cc3)c2)c2ccccc2c1=O	-11	-2	0	30*	2	-18
O=C(CN1CCN(c2cccc(C(F)(F)F)c2)CC1)Nc1cccc(C(F)(F)F)c1	-2	1	2	35*	18	-10
Cc1cnnn1-c1ccc(C(=O)CCl)cc1	9	5	-4	6	-2	20
c1ccc(Cc2nnc(N3CCOCC3)c3ccccc23)cc1	1	-9	7	45*	4	13
Cc1ccc2[nH]c3c(N4CCc5ccccc5C4)ncnc3c2c1	-40	7	-1	43*	-1	-14
Cc1ccc([N+](=O)[O-])cc1NC(=O)CN(C(=O)c1ccc(Cl)cc1)C1CCCCC1	-12	-12	0	25	15	20
COc1cc(C)nc(N(Cc2ccccc2)S(=O)(=O)c2ccccc2)n1	-1	-12	7	33*	24	2
CCN(CC)S(=O)(=O)c1cccc2nsnc12	1	-16	0	49*	5	3
O=S(=O)(Nc1ccc2oc(-c3ccccc3)nc2c1)c1ccccc1	0	-8	3	33*	19	17
CCCCN(C(=O)CSc1nnc(Nc2ccc(C)c(C)c2)s1)c1c(N)n(Cc2ccccc2)c(=O)[nH]c1=O	-7	-12	0	37*	10	-4
COc1cccc(NC2c3ccccc3C(=O)N2Cc2ccco2)c1 (centres undefined)	-4	1	4	9	4	-10
COc1cccc(NS(=O)(=O)c2c(C)cc(C)cc2C)c1	-4	-3	0	32*	15	2
COc1ccc(C(=O)/C=C/c2cn(CN3CCN(C)CC3)c3ccccc23)cc1	4	-8	7	33*	18	-9
c1ccc2c(c1)ncn2-c1ccc(-c2ccnc(-c3ccncc3)n2)cc1	98*	2	-8	72*	-1	32
COc1ccc(-n2c(Cn3c(=O)sc4ccccc43)nnc2SCC(=O)N2CCCC2)cc1	-3	7	8	11	6	21
O=C(NC(Cc1ccccc1)C(=O)O)/C(=C\c1ccc(F)cc1)NC(=O)c1ccccc1 (centres undefined)	2	-8	3	2	8	-9
O=C1c2cccc3c([N+](=O)[O-])ccc(c23)C(=O)N1c1ccccn1	18	-12	2	19	17	12
CCCCc1nc(SCC(=O)Nc2ccc(S(N)(=O)=O)cc2)n[nH]1	-5	-9	1	14	-4	-12
CCN1CCN(c2nc3ccccc3nc2C(C#N)S(=O)(=O)c2ccc(C)cc2)CC1 (centres undefined)	-3	-6	-7	14	2	3

Screening results from PubChem.
